Screening data (PubChem BioAssay)
Most compounds without a hit are left out; they make up all but 6.7% or so of the library.
Beta cell apopt – blocks beta cell apoptosis; protection from apoptosis, % (test concentration not listed); AID 435005; INS-1E cytokine-induced death, ATP luminescence, 48 h; percent of positive-control rescue, neutral wells zero; 0.8% of 300,000 active;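 active = Every replicate reaches about 75%, or at least half do and their mean reaches it too, limit read from the data; inconclusive = At least half of replicates reach the limit but their mean does not; inactive = Under half of replicates reach the limit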;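 note: 0% = cytokine-treated negative control wells and 100% = positive control rescue; higher means more ATP so stronger rescue from cytokine killing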
NR3A LBD binder – NR3A (human) ligand-binding domain modulation. NR3A LBD differential scanning fluorimetry, Tm shift; 0% = protein alone, 100% = glycine-bound protein. Tm shift relative to glycine control, % at 25 µM. 2.5% of 340,000 active. AID 1259313;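 active = melting temperature shift of at least 10% of the positive control shift, at one fixed dose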
CHOP inhibitor – inhibitors of CHOP induction in ER stress response. CHO-K1 CHOP-promoter luciferase, tunicamycin-induced, 15-18 h. inhibition, % at 10 µM. 3.8% of 220,000 active;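 active = compounds that reduced the stress-induced luciferase reporter signal by more than about 70% of percent inhibition, limit read from the data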;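 note: 0% = tunicamycin plus vehicle and 100% = wells without tunicamycin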
PREPL inhibitor – inhibitors of human prolyl oligopeptidase-like enzyme PREPL; Q4J6C6; recombinant PREPL, fluorescence polarization activity-based probe; inhibition, % at 5.96 µM; 0.68% of 320,000 active; AID 2751; in the data active = inhibition above about 43%;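 note: 0% = enzyme with DMSO and 100% = wells lacking enzyme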
Target sequence (Q4J6C6 whole entry, looked up): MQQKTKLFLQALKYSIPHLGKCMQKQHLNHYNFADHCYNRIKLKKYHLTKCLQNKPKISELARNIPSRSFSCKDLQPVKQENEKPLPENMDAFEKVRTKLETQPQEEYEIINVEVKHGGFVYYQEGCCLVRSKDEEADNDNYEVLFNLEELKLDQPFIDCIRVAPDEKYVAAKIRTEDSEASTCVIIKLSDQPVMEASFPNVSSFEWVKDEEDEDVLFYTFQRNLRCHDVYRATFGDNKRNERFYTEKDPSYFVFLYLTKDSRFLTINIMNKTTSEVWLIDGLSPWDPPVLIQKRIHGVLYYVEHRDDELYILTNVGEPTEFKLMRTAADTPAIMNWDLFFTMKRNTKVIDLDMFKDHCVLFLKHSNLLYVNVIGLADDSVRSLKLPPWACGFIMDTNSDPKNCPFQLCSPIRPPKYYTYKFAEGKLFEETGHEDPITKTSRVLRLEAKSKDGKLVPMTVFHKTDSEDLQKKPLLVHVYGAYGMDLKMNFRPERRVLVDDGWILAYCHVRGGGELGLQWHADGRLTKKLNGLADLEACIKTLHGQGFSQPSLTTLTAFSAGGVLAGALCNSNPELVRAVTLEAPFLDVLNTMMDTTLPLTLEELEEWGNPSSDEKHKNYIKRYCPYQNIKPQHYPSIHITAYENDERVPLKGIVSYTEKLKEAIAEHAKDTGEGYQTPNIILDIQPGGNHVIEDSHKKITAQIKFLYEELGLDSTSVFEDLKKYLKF
CSC inhib – blocks cancer stem cells; 1.1% of 300,000 active; cancer stem cell-like cells viability, luminescence; inhibition, % at 7.5 µM; in the data active = inhibition above about 75%; inconclusive = no clear call, values can overlap the other calls; tested in HMLE shEcad cells
T cruzi inh – T. cruzi replication inhibition; T. cruzi beta-gal in NIH3T3, luminescence, 90 h; inhibition, % (concentration not given with the values); 1.4% of 300,000 active;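 active = mean inhibition across valid replicates above about 55%, limit read from the data; inconclusive = mean below that limit but half or more replicates reach it; inactive = mean below it, under half of replicates reach it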;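 note: signal also drops with host cell toxicity which is not excluded here; 0% = plate median of DMSO wells and 100% = zero luminescence signal; higher percent means less beta-gal luminescence so fewer parasites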
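compound dosing = single 50 nL compound addition per well in DMSO | material = NIH/3T3 host cells with β-galactosidase reporter T. cruzi | input = 5,000 host fibroblasts per well | timing = ≥90 h infection period, 3 h prior cell attachment | read-out basis = percent inhibition of parasite-derived β-gal signal | detection = GalScreen β-gal luminescence, detergent lysis, 60 min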
CHOP inh conf – confirmation of CHOP induction inhibitors; inhibition, % at 10 µM; shares compounds with CHOP inhibitor; CHO-CHOP promoter luciferase reporter, tunicamycin-induced, luminescence; AID 504437; 45% of 2,100 active;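 active = mean of three repeat readings of reporter signal inhibition above a set limit, cut at about 70% in these data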;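 note: 0% = tunicamycin plus vehicle and 100% = wells lacking tunicamycin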
The depositor's hits bear a star; ? = inconclusive; nt = not tested or not shown.

SMILES	Beta cell apopt	NR3A LBD binder	CHOP inhibitor	PREPL inhibitor	CSC inhib	T cruzi inh	others
CCC(=NCCCN(CC)CC)c1c(O)n(C2CCCCC2)c(=O)[nH]c1=O	-1.1	-2.0	14.2	7.5	-8.6	66.4*
COc1cc(/C=C2\C(=O)NC(=O)N(c3ccccc3)C2=O)cc(OC)c1O	2.0	11.1*	53.0	1.9	-6.0	-12.3
COc1cc(/C=C2\C(=O)NC(=O)N(c3ccccc3)C2=O)c([N+](=O)[O-])cc1OC	nt	-5.2	16.4	nt	nt	nt
CCCCCn1c(=O)c(C(=O)Nc2ccccc2S(N)(=O)=O)c(O)c2ccccc21	18.9	-1.4	81.7*	5.9	5.8	68.6*
CCOC(=O)c1c(C)n(Cc2ccco2)c2c1cc(O)c1ccccc12	-4.7	-5.7	100.7*	0.6	4.7	-6.6	CHOP inh conf=-49.4
O=C1NC(=O)N(Cc2ccco2)C(=O)/C1=C/C=C/c1ccco1	8.0	2.2	107.8*	-12.2	55.7	-12.2	CHOP inh conf=139.8*
C[C@]12CC[C@@H](O)CC1CC[C@@H]1[C@@H]2CC[C@]2(C)C(=O)CC[C@@H]12 (stereo not given in full)	nt	nt	-2.3	nt	nt	nt
COc1ccc(OC)c(N2C(=O)NC(=O)/C(=C/c3ccc([N+](=O)[O-])s3)C2=O)c1	-2.3	-6.0	-69.9	31.3	-2.1	64.7*
CS(=O)(=O)N1Cc2ccccc2-n2nncc2C1	nt	-2.6	nt	nt	nt	nt
COc1ccccc1CCNC1CCC(C(C)(C)C)CC1 (stereo not given)	10.1	-3.0	67.4	5.9	32.1	58.8*
CN1C(=O)C(C2c3ccccc3C(=O)N2Cc2ccc([N+](=O)[O-])cc2)C(=O)N(C)C1=O (stereo not given)	-6.0	-3.1	-7.7	-1.4	-12.0	-7.1
CCCCCCn1c(=O)c(C(=O)Nc2cccc(C)n2)c(O)c2ccccc21	nt	1.1	nt	11.7	-6.8	1.7
O=C1NC(=O)N(CCc2ccc(F)cc2)C(=O)/C1=C\C=C\c1ccccc1	nt	-3.2	72.6*	nt	nt	nt
C=C1C(=O)O[C@H]2C[C@@H](C)[C@@H]3C=CC(=O)[C@@]3(C)C[C@H]12	104.1*	-6.0	105.4*	1.5	89.1*	23.3	CHOP inh conf=89.6*
COc1ccc2c(c[n+](C)c3c4cc5c(cc4ccc23)OCO5)c1OC	nt	nt	-25.4	nt	nt	nt
CC1(C)C[C@H]2C=C(C=O)[C@]3(C=O)C[C@]3(C)[C@H]2C1	105.3*	-3.7	109.2*	21.6	-5.8	?	CHOP inh conf=127.6*
Cc1cc(N(CCCl)CCCl)ccc1C=NNC(=O)Cc1cc(=O)oc2cc(O)ccc12	nt	11.1*	nt	nt	nt	nt
O=C1NCN(c2ccccc2)C12CCNCC2	3.1	-2.8	100.9*	9.4	-1.6	-4.8	CHOP inh conf=9.9
CC1=NN=C(c2ccc(N)cc2)c2cc3c(cc2C1)OCO3	-3.5	0.6	18.4	8.9	-7.7	nt
COc1ccc(-c2nc3ccccc3c(=O)n2-c2ccc(OC)cc2)cc1	0.5	1.4	-3.0	-3.7	-10.7	4.4
Cc1cccc(OP(N)(=O)Oc2cccc(C)c2)c1	-2.6	-0.4	20.5	2.7	-1.2	-16.7
Cc1ccc(N2C(=O)NC(=O)/C(=C\C=C\c3ccco3)C2=O)cc1C	97.0*	2.1	110.4*	-10.5	53.3	-8.2	CHOP inh conf=104.1*
Cc1ccc2c(C)cccc2c1	nt	-1.4	nt	nt	nt	nt
Cc1ccc(N2C(=O)NC(=O)/C(=C\C=C\c3ccco3)C2=O)cc1	40.4	0.3	106.2*	20.6	79.4*	-23.2	CHOP inh conf=131.9*
O=C1NC(=O)C(=Cc2c(Cl)cccc2Cl)C(=O)N1	nt	-1.7	nt	nt	nt	nt
SMILES	Beta cell apopt	NR3A LBD binder	CHOP inhibitor	PREPL inhibitor	CSC inhib	T cruzi inh	others
COC(=O)C1=C(C(=O)OC)SC2(S1)C(C(=O)OC)=C(C(=O)OC)Sc1c2ssc1=O	nt	25.4*	nt	nt	nt	nt
CC1=CC2OC3CC4OC(=O)C=CC=CC(C(C)O)OCC(O)C5(C)OC5C(=O)OCC2(CC1O)C4(C)C31CO1 (stereo not given)	nt	-2.8	nt	nt	nt	nt
CC1=Nc2ccccc2/C1=C/c1c(O)[nH]c(=O)[nH]c1=O	nt	0.5	nt	-10.2	-3.3	-1.3
CCCCCn1c(=O)c(C(=O)NC(C)c2ccccc2)c(O)c2ccccc21 (stereo not given)	109.4*	-4.0	nt	-7.2	34.2	51.8
O=c1c2ccccc2nc(-c2ccccc2)n1-c1ccccc1	nt	0.8	-17.4	-2.5	63.3	-12.2
Oc1c(Br)cc(-c2ccccc2)cc1Br	nt	-2.5	nt	nt	nt	nt
COc1cc(OC)c(OC)cc1CNCCc1ccc2c(c1)OCO2	nt	-1.3	nt	-6.1	-24.9	52.3
Clc1ccc(C(c2ccc(Cl)cc2)n2cc[n+](CC(OCc3ccc(Cl)cc3Cl)c3ccc(Cl)cc3Cl)c2)cc1 (stereo not given)	121.5*	-13.6	-24.4	-2.5	107.1*	nt
O=C1NC(=O)N(Cc2ccccc2)C(=O)/C1=C\C=C\c1ccco1	5.7	1.3	90.9*	2.6	?	-17.7
CCC(=NCCN1CCOCC1)c1c(O)n(C2CCCCC2)c(=O)[nH]c1=O	-1.0	1.4	8.0	-6.2	2.1	-6.1
NC(=O)Cn1cc(C(=O)c2ccccc2)c2ccccc21	-2.6	1.4	nt	7.4	-3.9	-2.0
C=C1C(=O)O[C@@H]2C[C@@H](C)[C@@H]3C4OC4C(=O)[C@@]3(C)[C@@H](O)[C@H]12 (stereo not given in full)	104.5*	-3.4	106.8*	18.6	75.2*	45.9	CHOP inh conf=110.1*
C=Cc1cc(OC)c2c(c1)c(=O)oc1c2cc(OC)c2c(O)ccc(C3OC(C)C(O)C(C)(O)C3O)c21 (stereo not given)	nt	4.2	nt	nt	nt	nt
O=c1[nH]c2ccccc2n1C1CCN(CCCC(c2ccc(F)cc2)c2ccc(F)cc2)CC1	-3.0	-6.4	-0.3	-6.7	98.1*	42.8	CHOP inh conf=116.9*
Cc1ccc2c(c1)CC1(CN2C)C(=O)NC(=O)N(CCC2=CCCCC2)C1=O (stereo not given)	-4.5	-0.5	107.2*	-2.4	-15.8	0.4	CHOP inh conf=25.2
COC(=O)C1=C(c2ccc(F)cc2OCc2ccccc2)C[C@@H]2CC[C@H]1N2C(=O)NC1Cc2ccccc2C1	12.8	0.7	nt	11.6	16.5	nt
C=C(C)[C@@H]1[C@H]2OC(=O)[C@H]1[C@]1(O)C[C@H]3O[C@]34C(=O)O[C@H]2[C@]14C	nt	-1.1	nt	nt	nt	nt
CCC1(CCC(C)C)C(=O)NC(=S)NC1=O	nt	0.2	nt	nt	nt	nt
CCCCn1c(=O)c(C(=O)Nc2ccccc2S(N)(=O)=O)c(O)c2ccccc21	3.2	-0.2	77.3*	4.0	41.5	-3.4
Cc1ccc(/C=C2\C(=O)NC(=O)N(Cc3ccccc3Cl)C2=O)o1	5.9	0.6	105.0*	-5.6	32.8	-19.8	CHOP inh conf=-28.0
CN1CCC(O)(c2cccs2)C(C(=O)c2cccs2)C1 (stereo not given)	-10.4	1.4	nt	5.0	11.5	19.5
COC(=O)C1=C(c2ccc(F)cc2OCc2ccccc2)C[C@@H]2CC[C@H]1N2C(=O)NCc1ccc([N+](=O)[O-])cc1	2.8	-3.9	nt	19.7	19.9	nt
CC(C)CCNC(=O)c1c(N)n(Cc2ccc3c(c2)OCO3)c2nc3ccccc3nc12	-7.0	32.0*	36.2	1.0	28.9	15.9
CC(C)CNC(=O)c1c(N)n(Cc2ccc3c(c2)OCO3)c2nc3ccccc3nc12	-11.1	21.9*	85.4*	11.3	69.0	22.9
CC(C)(CN)CC(=O)O	-2.6	0.9	0.4	-11.1	-14.6	0.4
